Published values from different studies.
Protocols differ between the studies behind these lines.
Target: Dual specificity mitogen-activated protein kinase kinase 2 (MAP2K2, Homo sapiens, UniProt P36507)

SMILES | test | setting | remaining binding
C[C@@H]1CN(c2ccc3ncc(-c4ccc5[nH]nc(C6CC6)c5c4)n3n2)C[C@H](C)O1 | binding, competition with immobilised ligand | 0.5 µM | 100%
O=C(NCCCN1CCOCC1)c1ccc(Nc2ncc(Cl)c(-c3ccc(Cl)s3)n2)cc1 | binding, competition with immobilised ligand | 1 µM | 59%
Nc1ncc2c(n1)-c1c([nH]c3ccc(C#CC4CC4)cc13)CCCC2 | binding, competition with immobilised ligand | 1 µM | 96%
CN(C)c1nccc(-c2cnc3ncccn23)n1 | binding | 1 µM | 65%
Cc1c(NC(=O)c2cc(C(N)=O)nc3cc(F)ccc23)c(C(F)(F)F)nn1Cc1ccc(C(C)(C)C)cc1 | cell-free assay, competition with immobilised ligand | 1 µM | 100%
O=C(Nc1c[nH]nc1C(=O)NC1CCNCC1)c1cc(F)cc(F)c1 | binding, competition with immobilised ligand | 1 µM | 90%
F[C@@H]1CCN(c2nccc(-c3cnn4ncccc34)n2)C1 | binding | 1 µM | 88%
O=C(c1ccc(Nc2nccc(-c3cc4ccccc4s3)n2)cc1)N1CCC(N2CCCC2)CC1 | binding, competition with immobilised ligand | 1 µM | 60%
O=C(Nc1cccnn1)N1CC(C/C=C/c2cncc(Oc3ccc(C(F)(F)F)cn3)n2)C1 | cell-free assay, competition with immobilised ligand | 1 µM | 95%
CNC(=O)[C@@H]1CC[C@@H](n2c(-c3ccc4cnccc4c3)nc3ccc(C(=O)NCc4cccc(C(N)=O)c4)cc32)C1 | binding, competition with immobilised ligand | 1 µM | 79%
c1cncc(-c2cccc(Nc3nccc(NC4CCCCC4)n3)c2)c1 | binding, competition with immobilised ligand | 10 µM | 83%
C=CC(=O)N1CCC(C(=O)NCC(=O)N2CCN(c3nc(-c4cnc(N)nc4C(F)F)nc(N4CCOCC4)n3)CC2)CC1 | binding, competition with immobilised ligand | 1 µM | 59%
CN(c1nccc(-c2cnn3ncccc23)n1)C1CC1 | binding | 1 µM | 100%
C[C@@]1(Cc2ccc(C#N)cc2)C(=O)N(c2cc(Cl)cc(Cl)c2)c2ncc(C(=O)NC3(c4nc(C5CCC5)no4)CC3)n21 | cell-free assay, competition with immobilised ligand | 1 µM | 99%
O=C(NCCCN1CCOCC1)c1ccc(Nc2nccc(-c3cc4ccccc4s3)n2)cc1 | binding, competition with immobilised ligand | 1 µM | 79%
Cc1cnn2ncc(-c3ccnc(N(C)C)n3)c2c1 | binding | 1 µM | 100%
CC(=O)Nc1c(C(C)=O)c(=O)n(C)c2nc(-c3ccc(Cl)cc3Cl)c(-c3ccc(Cl)cc3)cc12 | cell-free assay, competition with immobilised ligand | 1 µM | 100%
COc1cnc(Nc2cccc(S(N)(=O)=O)c2)nc1N1CCN(c2ccccc2)C(=O)C1 | binding, competition with immobilised ligand | 1 µM | 94%
Cc1nccc(COC(=O)N2C[C@@H]3[C@@H](CNC(=O)c4ccc5[nH]nnc5c4)[C@@H]3C2)n1 | cell-free assay, competition with immobilised ligand | 1 µM | 84%
c1cnn2ncc(-c3ccnc(N4CCC45COC5)n3)c2c1 | binding | 1 µM | 81%
CC(=O)N1CCC(c2ccc(C(=O)NC(=N)N)cc2C(F)(F)F)CC1 | cell-free assay, competition with immobilised ligand | 1 µM | 96%
CCN1CCN(Cc2ccc(C(=O)Nc3ccc(C)c(Oc4ccc5c(c4)CC(=O)N5)c3)cc2C(F)(F)F)CC1 | binding, competition with immobilised ligand | 1 µM | 100%
Cc1noc([C@H]2C[C@@H](c3ccc(C(F)(F)F)cc3)CN(C(=O)N3CCS(=O)(=O)C3)C2)n1 | cell-free assay, competition with immobilised ligand | 1 µM | 90%
N[C@H]1CCN(c2nccc(-c3cnn4ncccc34)n2)C1 | binding | 1 µM | 100%
